Activity calls are given as the source filed them. The calls are words filed in the database; no cut-off is given here.
Legend:
[1] = biological target: T1, Cholecystokinin receptor type A (Cavia porcellus, UniProt Q63931); experiment: Concentration required to inhibit the binding of 20 pM [125I]BH-CCK-8S radioligand to guinea pig pancreas CCK1 receptor
T1 sequence (Q63931 whole entry): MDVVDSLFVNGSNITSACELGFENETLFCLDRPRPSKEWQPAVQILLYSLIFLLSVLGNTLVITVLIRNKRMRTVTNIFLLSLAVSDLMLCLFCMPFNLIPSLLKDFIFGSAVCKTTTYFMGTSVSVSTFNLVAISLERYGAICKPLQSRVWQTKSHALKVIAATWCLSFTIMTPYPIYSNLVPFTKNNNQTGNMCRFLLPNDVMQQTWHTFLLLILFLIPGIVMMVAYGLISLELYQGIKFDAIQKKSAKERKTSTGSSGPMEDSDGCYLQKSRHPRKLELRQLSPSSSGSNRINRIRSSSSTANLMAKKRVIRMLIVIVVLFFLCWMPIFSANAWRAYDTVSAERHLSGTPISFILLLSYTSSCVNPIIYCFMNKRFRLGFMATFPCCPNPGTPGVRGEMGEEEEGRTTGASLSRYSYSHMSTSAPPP
Procedure, shortened: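 CCK1 sites on guinea pig pancreatic cells. Competition with 20 pM [125I]BH-CCK-8S, reported as pKI. At least three separate experiments give ± SEM. Where only two experiments were run, no error is given (approximate SEM 0.1 log units).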

[2] = biological target: T2, Gastrin/cholecystokinin type B receptor (Rattus norvegicus) (UniProt P30553); experiment: Antagonist activity against CCK2 receptor estimated from single shifts of pentagastrin concentration-effect curves in the isolated rat stomach; […]; type: functional, tissue-based
T2 sequence (whole entry): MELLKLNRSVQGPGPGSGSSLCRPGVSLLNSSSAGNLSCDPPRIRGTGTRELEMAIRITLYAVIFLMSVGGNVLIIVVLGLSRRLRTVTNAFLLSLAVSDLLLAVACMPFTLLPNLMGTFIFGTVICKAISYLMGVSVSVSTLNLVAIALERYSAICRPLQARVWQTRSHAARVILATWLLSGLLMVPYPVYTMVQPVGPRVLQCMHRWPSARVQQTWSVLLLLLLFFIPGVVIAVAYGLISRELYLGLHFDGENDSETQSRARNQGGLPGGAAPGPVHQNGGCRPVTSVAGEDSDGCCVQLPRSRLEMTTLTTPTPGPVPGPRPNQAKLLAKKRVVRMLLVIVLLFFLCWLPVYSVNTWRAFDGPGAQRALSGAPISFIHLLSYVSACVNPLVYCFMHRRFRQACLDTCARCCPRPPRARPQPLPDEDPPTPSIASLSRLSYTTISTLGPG

[3] = biological target: T3, Gastrin/cholecystokinin type B receptor (Mus musculus, UniProt P56481); experiment: Concentration required to inhibit the binding of 20 pM [125I]-BH-CCK-8S radioligand to mouse cortical membrane CCK2 receptor
T3 sequence (P56481 whole entry): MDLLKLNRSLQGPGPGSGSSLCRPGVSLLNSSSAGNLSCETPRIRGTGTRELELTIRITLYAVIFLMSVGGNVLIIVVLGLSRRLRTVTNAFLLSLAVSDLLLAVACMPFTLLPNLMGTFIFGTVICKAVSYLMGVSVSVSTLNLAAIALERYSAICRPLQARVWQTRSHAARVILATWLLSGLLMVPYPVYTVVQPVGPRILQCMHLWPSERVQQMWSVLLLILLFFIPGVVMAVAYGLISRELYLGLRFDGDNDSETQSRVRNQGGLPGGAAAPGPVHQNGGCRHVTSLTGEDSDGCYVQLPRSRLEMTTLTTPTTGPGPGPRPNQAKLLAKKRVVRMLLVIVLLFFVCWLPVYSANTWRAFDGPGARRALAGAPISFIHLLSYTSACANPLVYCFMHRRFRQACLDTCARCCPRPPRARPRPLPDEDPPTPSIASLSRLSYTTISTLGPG
Procedure, shortened: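 Mouse cerebral cortex homogenates. Competition with 20 pM [125I]BH-CCK-8S for CCK2 sites, reported as pKI. At least three separate experiments give ± SEM. Where only two experiments were run, no error is given (approximate SEM 0.1 log units).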

[4] = biological target: T4, Gastrin/cholecystokinin type B receptor (Canis lupus familiaris, UniProt P30552); experiment: Concentration required to inhibit the binding of [125I]-BH-CCK-8S radioligand to canine gastric mucosa CCK2 receptor
T4 sequence (P30552 whole entry): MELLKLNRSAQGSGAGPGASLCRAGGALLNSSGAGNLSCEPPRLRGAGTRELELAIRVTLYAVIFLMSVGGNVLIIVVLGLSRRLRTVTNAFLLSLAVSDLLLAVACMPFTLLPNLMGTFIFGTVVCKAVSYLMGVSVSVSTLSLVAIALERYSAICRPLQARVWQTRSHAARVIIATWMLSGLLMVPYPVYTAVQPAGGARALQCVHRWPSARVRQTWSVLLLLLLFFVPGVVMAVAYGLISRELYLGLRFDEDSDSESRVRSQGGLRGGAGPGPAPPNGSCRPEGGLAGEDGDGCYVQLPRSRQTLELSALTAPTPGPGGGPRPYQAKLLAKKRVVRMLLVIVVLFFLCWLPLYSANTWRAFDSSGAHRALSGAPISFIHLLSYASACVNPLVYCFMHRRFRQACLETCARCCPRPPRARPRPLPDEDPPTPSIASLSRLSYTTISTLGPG
Procedure, shortened: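 Canine gastric mucosa. Competition with [125I]BH-CCK-8S for CCK2 binding sites, reported as pIC50 ± SEM.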

[5] = biological target: T5, Gastrin/cholecystokinin type B receptor (Canis lupus familiaris) (UniProt P30552); experiment: Percent inhibition (i.v., 1.0 mg/Kg) against dog CCK2 receptor
T5 sequence (whole entry): T4 sequence (P30552 whole entry)
Procedure, shortened: (§1)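 Conscious dogs given a bolus iv or intraduodenally during pentagastrin-stimulated acid secretion. Result is the peak percentage inhibition of acid output in the first four collection periods (1 h) after dosing, ± SEM, with the number of replicates stated.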

[6] = Lipophilicity was measured in octanol/buffer (pH 7.4); type: physicochemical
Procedure, shortened: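 log D from partition between octanol and buffer at pH 7.4, given ± error.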

[7] = biological target: T5, Gastrin/cholecystokinin type B receptor (Canis lupus familiaris); experiment: Percent inhibition (i.v., 3.0 mg/Kg) against dog CCK2 receptor; procedure, shortened: as §1
[8] = biological target: T6, Gastrin/cholecystokinin type B receptor (Rattus norvegicus, UniProt P30553); experiment: Antagonist activity against CCK2 receptor estimated from single shifts of pentagastrin concentration-effect curves in the isolated rat stomach; type: functional, tissue-based; settings: read-out: pA2 (converted)
T6 sequence (P30553 whole entry): T2 sequence (whole entry)

| Compound | Ki [1] [nM] | Ki [3] [nM] | other results |
| --- | --- | --- | --- |
| O=C(O)c1cccc(NC(=O)c2[nH]c(C3CCCCCC3)nc2CCC23CC4CC(CC(C4)C2)C3)c1 | 126 | – | – |
| O=C(O)c1cccc(NC(=O)c2cc(-c3ccccc3)[nH]c2CCC23CC4CC(CC(C4)C2)C3)c1 | 2090 | – | pA2 [2]: inactive |
| Cc1ccccc1-c1nc(C(=O)Nc2cccc(CCC(=O)O)c2)c(CCC23CC4CC(CC(C4)C2)C3)[nH]1 | 302 | 6.92 | – |
| COc1ccc(NC(=O)c2[nH]c(-c3ccccc3C)nc2CCC23CC4CC(CC(C4)C2)C3)cc1C(=O)O | – | – | pA2 [2]: inactive |
| CC(C)c1nc(C(=O)Nc2cccc(C(=O)O)c2)c(CCC23CC4CC(CC(C4)C2)C3)[nH]1 | 1450 | – | – |
| O=C(O)c1cccc(NC(=O)c2[nH]c(C34CCC(CC3)CC4)nc2CCC23CC4CC(CC(C4)C2)C3)c1 | 324 | 20.4 | – |
| O=C(O)c1cccc(NC(=O)c2[nH]c(-c3ccc4ccccc4c3)nc2CC2CCCCCC2)c1 | 2510 | – | pA2 [2]: inactive |
| O=C(O)c1cccc(NC(=O)c2nc(C3CCCCC3)[nH]c2COC23CC4CC(CC(C4)C2)C3)c1 | 562 | 13.5 | IC50 [4]: 19.5 nM; inhibition [5]: 76%; logD [6]: 2.73 |
| Cc1ccccc1-c1nc(C(=O)Nc2cccc(C(=O)O)c2)c(CCC23CC4CC(CC(C4)C2)C3)[nH]1 | 661 | – | – |
| O=C(O)c1cccc(NC(=O)c2nc(C34CCC(CC3)CC4)[nH]c2COC23CC4CC(CC(C4)C2)C3)c1 | 776 | 27.5 | – |
| Cc1ccc(-c2nc(C(=O)Nc3cccc(C(=O)O)c3)c(CCC34CC5CC(CC(C5)C3)C4)[nH]2)c(C)c1 | 617 | – | – |
| Cc1cccc(C)c1-c1nc(C(=O)Nc2cccc(C(=O)O)c2)c(CCC23CC4CC(CC(C4)C2)C3)[nH]1 | > 10000 | 141 | – |
| Cc1ccccc1-c1nc(C(=O)Nc2cccc(CC(=O)O)c2)c(CCC23CC4CC(CC(C4)C2)C3)[nH]1 | 398 | – | pA2 [2]: inactive |
| O=C(O)c1cccc(NC(=O)c2[nH]c(-c3ccccc3)nc2CCC23CC4CC(CC(C4)C2)C3)c1 | 1320 | 316 | – |
| O=C(O)c1cccc(NC(=O)c2[nH]c(C3CC3)nc2CCC23CC4CC(CC(C4)C2)C3)c1 | 2340 | – | – |
| Cc1cc(C)c(-c2nc(C(=O)Nc3ccc(C)c(C(=O)O)c3)c(CCC34CC5CC(CC(C5)C3)C4)[nH]2)c(C)c1 | 123 | 3.02 | inhibition [7]: 76%; IC50 [4]: 39.8 nM; Kb [8]: 3.31 nM; logD [6]: 4.9 |
| Cc1ccccc1-c1nc(C(=O)Nc2cccc(C(=O)O)c2)c(CCC2CCCCC2)[nH]1 | 295 | 617 | – |
| CC1(c2nc(C(=O)Nc3cccc(C(=O)O)c3)c(CCC34CC5CC(CC(C5)C3)C4)[nH]2)CCCCC1 | 562 | – | – |

| Compound | Ki [1] [nM] | Ki [3] [nM] | other results |
| --- | --- | --- | --- |
| CCCc1nc(C(=O)Nc2cccc(C(=O)O)c2)c(CCC23CC4CC(CC(C4)C2)C3)[nH]1 | 1120 | – | – |
| Cc1ccccc1-c1nc(C(=O)Nc2cccc(C(=O)O)c2)c(CC23CC4CC(CC(C4)C2)C3)[nH]1 | – | – | pA2 [2]: inactive |
| Cc1cccc(NC(=O)c2[nH]c(-c3ccccc3C)nc2CCC23CC4CC(CC(C4)C2)C3)c1 | – | > 100000 | – |
| Cc1cc(C)c(-c2nc(C(=O)Nc3cccc(C(=O)O)c3)c(CCC34CC5CC(CC(C5)C3)C4)[nH]2)c(C)c1 | 724 | 26.9 | – |
| Cc1ccc(NC(=O)c2[nH]c(C3(C)CCCCC3)nc2CCC23CC4CC(CC(C4)C2)C3)cc1C(=O)O | – | 3.31 | inhibition [7]: 54%; IC50 [4]: 11.2 nM; logD [6]: 4.91 |
| CC(C)(C)c1nc(C(=O)Nc2cccc(C(=O)O)c2)c(CCC23CC4CC(CC(C4)C2)C3)[nH]1 | 2880 | – | – |
| CNc1cccc(NC(=O)c2[nH]c(-c3ccccc3C)nc2CCC23CC4CC(CC(C4)C2)C3)c1 | – | 11200 | – |
| Cc1ccccc1-c1cc(C(=O)Nc2cccc(C(=O)O)c2)c(CCC23CC4CC(CC(C4)C2)C3)[nH]1 | 2190 | – | pA2 [2]: inactive |
| COC(=O)c1cccc(NC(=O)c2[nH]c(-c3ccccc3C)nc2CCC23CC4CC(CC(C4)C2)C3)c1 | – | > 100000 | – |
| Cc1ccccc1-c1nc(C(=O)Nc2cccc(C(=O)O)c2)c(CCC(C)C)[nH]1 | 661 | 8320 | Kb [8]: 26.3 nM |
| Cc1ccc(NC(=O)c2nc(-c3ccccc3C)[nH]c2CCC23CC4CC(CC(C4)C2)C3)cc1C(=O)O | 417 | – | Kb [8]: 33.1 nM |
| Cc1ccccc1-c1nc(CCC23CC4CC(CC(C4)C2)C3)c(C(=O)Nc2ccc(N(C)C)c(C(=O)O)c2)[nH]1 | 794 | – | – |
| Cc1ccccc1-c1nc(C(=O)Nc2ccc(F)c(C(=O)O)c2)c(CCC23CC4CC(CC(C4)C2)C3)[nH]1 | 562 | – | – |
| O=C(O)c1cccc(NC(=O)c2[nH]c(C3CCCC3)nc2CCC23CC4CC(CC(C4)C2)C3)c1 | 525 | 39.8 | – |
| Cc1cc(C)c(-c2nc(C(=O)Nc3cccc(C(=O)O)c3)c(COC34CC5CC(CC(C5)C3)C4)[nH]2)c(C)c1 | 537 | 13.8 | IC50 [4]: 63.1 nM; inhibition [5]: 61%; logD [6]: 3.02 |
| O=C(O)c1cccc(NC(=O)c2[nH]c(C3CCCCCCCCCCC3)nc2CCC23CC4CC(CC(C4)C2)C3)c1 | – | – | pA2 [2]: inactive |
| O=C(O)c1cccc(NC(=O)c2cc(-c3ccc4ccccc4c3)[nH]c2CC2CCCCCC2)c1 | 3020 | – | pA2 [2]: inactive |

Source: ChEMBL document CHEMBL1141034, “Optimization of the in vitro and in vivo properties of a novel series of 2,4,5-trisubstituted imidazoles as potent cholecystokinin-2 (CCK2) antagonists” (J Med Chem, 2005)
